# From ChEMBL document CHEMBL1926661, “The arginine mimicking β-amino acid β³hPhe(3-H₂N-CH₂) as S1 ligand in cyclotheonamide-based β-tryptase inhibitors” (Bioorg Med Chem, 2011)
# Key:
# [1] = organism: Homo sapiens; experiment: Selectivity ratio of Ki for Trypsin to Ki for human beta-tryptase
# [2] = Inhibition of human beta-tryptase
# [3] = Inhibition of trypsin
# [4] = target: Plasma kallikrein (Homo sapiens, UniProt P03952); experiment: Inhibition of plasma kallikrein
# [5] = Inhibition of human mast cell tryptase-beta using chromogenic substrate
# [6] = target: Kallikrein-1 (Homo sapiens, UniProt P06870); experiment: Inhibition of tissue kallikrein
# [7] = target: Coagulation factor X (Homo sapiens, UniProt P00742); experiment: Inhibition of factor 10a
# [8] = Metabolic stability in human serum assessed as compound remaining at 200 uM after 48 hrs by RP-HPLC analysis; format: ADME, cell-free; conditions: read-out: Stability
# Method in brief: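 Compound at 200 μM incubated in undiluted human plasma or human serum at 37 °C for up to 48 h. At time points, samples were acidified with an equal volume of 0.1% TFA and centrifuged at 8000 × g for 10 min. Supernatants were analysed by C18 RP-HPLC using a linear H₂O/MeCN (0.1% TFA) gradient over 200 min to quantify remaining intact inhibitor.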
# [9] = target: Prothrombin (Homo sapiens, UniProt P00734); experiment: Inhibition of thrombin
# [10] = Inhibition of beta-tryptase
# Chain of Plasma kallikrein (P03952 20-390 limits assumed): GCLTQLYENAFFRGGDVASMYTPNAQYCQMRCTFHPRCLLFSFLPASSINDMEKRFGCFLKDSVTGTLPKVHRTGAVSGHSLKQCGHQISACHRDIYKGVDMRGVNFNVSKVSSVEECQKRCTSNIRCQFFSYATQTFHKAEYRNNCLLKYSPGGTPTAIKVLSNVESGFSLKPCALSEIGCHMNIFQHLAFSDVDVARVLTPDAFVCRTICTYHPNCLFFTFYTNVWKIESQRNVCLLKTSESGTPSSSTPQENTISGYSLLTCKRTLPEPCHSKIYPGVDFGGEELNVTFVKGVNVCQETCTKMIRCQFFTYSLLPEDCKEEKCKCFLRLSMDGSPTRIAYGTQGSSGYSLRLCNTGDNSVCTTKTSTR
# Chain of Plasma kallikrein (P03952 391-638 limits assumed): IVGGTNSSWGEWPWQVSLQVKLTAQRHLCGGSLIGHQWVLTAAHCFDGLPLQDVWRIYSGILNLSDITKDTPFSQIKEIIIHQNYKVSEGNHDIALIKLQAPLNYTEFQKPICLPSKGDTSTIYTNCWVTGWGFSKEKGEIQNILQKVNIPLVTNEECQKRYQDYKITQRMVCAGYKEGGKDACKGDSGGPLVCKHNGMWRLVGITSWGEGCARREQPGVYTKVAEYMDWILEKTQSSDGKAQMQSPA
# Chain of Kallikrein-1 (P06870 whole entry): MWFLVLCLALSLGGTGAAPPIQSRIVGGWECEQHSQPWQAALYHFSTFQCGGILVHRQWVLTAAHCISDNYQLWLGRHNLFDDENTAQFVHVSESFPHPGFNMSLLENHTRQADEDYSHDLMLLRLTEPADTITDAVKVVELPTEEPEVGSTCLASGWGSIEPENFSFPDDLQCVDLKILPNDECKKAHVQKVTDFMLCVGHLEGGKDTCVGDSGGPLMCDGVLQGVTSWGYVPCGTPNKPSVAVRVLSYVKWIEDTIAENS
# Chain of Coagulation factor X (P00742 41-179 limits assumed): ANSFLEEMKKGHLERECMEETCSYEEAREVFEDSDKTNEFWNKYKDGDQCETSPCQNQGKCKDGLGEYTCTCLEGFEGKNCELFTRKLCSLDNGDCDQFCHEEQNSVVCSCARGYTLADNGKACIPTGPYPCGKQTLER
# Chain of Coagulation factor X (P00742 235-488 limits assumed): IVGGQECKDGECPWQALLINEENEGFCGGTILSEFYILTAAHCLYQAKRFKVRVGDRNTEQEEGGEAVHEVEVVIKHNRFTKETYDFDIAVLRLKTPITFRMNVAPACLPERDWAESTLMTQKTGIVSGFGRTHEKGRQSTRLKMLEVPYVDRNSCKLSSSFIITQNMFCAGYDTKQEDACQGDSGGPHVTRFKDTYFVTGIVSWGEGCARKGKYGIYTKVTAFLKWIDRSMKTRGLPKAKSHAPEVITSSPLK
Compound,Ratio Ki [1],Ki [2] [µM],Ki [3] [µM],Ki [4] [µM],Ki [5] [µM],Ki [6] [µM],Ki [7] [µM],"remaining at 48 h, 200 µM [8] [%]",Ki [9] [µM],Ki [10] [µM]
CC[C@H](C)[C@H]1NC(=O)C[C@H](CCCNC(=N)N)NC(=O)[C@@H]2CCCN2C(=O)[C@@H](NC(=O)CCCCCN)CNC(=O)/C=C/[C@H](Cc2ccc(O)cc2)NC1=O,1400,0.007,10,–,–,–,–,–,–,–
CC[C@H](C)[C@H]1NC(=O)C[C@H](Cc2cccc(CN)c2)NC(=O)[C@@H]2CCCN2C(=O)[C@@H](NC(C)=O)CNC(=O)/C=C/[C@H](Cc2ccc(O)cc2)NC1=O,170,–,100,3300,0.6,1800,310,95,680,–
COC(=O)C(Cc1cccc(CN)c1)NC(C)=O (racemic),–,–,400,–,–,–,–,–,–,14
CC[C@H](C)[C@H]1NC(=O)C[C@H](Cc2cccc(CN)c2)NC(=O)[C@@H]2CCCN2C(=O)[C@@H](NC(=O)CCCCCN)CNC(=O)/C=C/[C@H](Cc2ccc(O)cc2)NC1=O,2000,–,50,2000,0.025,1300,360,81,330,–
CC[C@H](C)[C@H]1NC(=O)C[C@H](CCCNC(=N)N)NC(=O)[C@@H]2CCCN2C(=O)[C@@H](NC(C)=O)CNC(=O)/C=C/[C@H](Cc2ccc(O)cc2)NC1=O,0.8,40,30,–,–,–,–,–,–,–
CC[C@H](C)[C@H]1NC(=O)C[C@H](CCCCN)NC(=O)[C@@H]2CCCN2C(=O)[C@@H](NC(C)=O)CNC(=O)/C=C/[C@H](Cc2ccc(O)cc2)NC1=O,0.6,380,230,–,–,–,–,–,–,–
